Series [1] deals with HeLa. Kind of series: Cytotoxicity against FR-positive human HeLa cells assessed as reduction in cell viability measured after 72 hrs by MTT assay. The series is classed as functional, cell-based. The method in brief: (§1)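 Cancer or normal human cells were exposed to a range of concentrations for 72 h. Viability was read by MTT assay. IC50 was derived from the concentration–response curves, and percent viability loss was taken at 20 μM.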

Series [2] concerns the target T1, Cathepsin B (Homo sapiens, UniProt P07858). Kind of series: Prodrug release assessed as cathepsin B (unknown origin)-mediated cleavage of parent compound by measuring retention time of folic acid linked-glycyl-hydroxypehylalanine by RP-HPLC analysis/mass spectrometry. It is filed as ADME. The method in brief:
(§2)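 The cathepsin B digest of the conjugate was analysed by analytical RP-HPLC with mass spectrometry. Cleavage products were assigned from their retention times and [M+H]+ or [M+Na]+ ions.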

For series [3], the system named is SK-HEP1. Kind of series: Cytotoxicity against FR-positive human SKHEP1 cells assessed as reduction in cell viability measured after 72 hrs by MTT assay. It is filed as functional, cell-based. Conditions: SK-HEP1, 72 h; call rule not given here. The method in brief:
as §1

The nature of series [4]: Drug uptake in folate receptor negative human A549 cells assessed as accumulation of compound in lysosomes by measuring fluorescence intensity at 5 uM incubated for 24 hrs by Hoechst 33342 staining based confocal microscopy. The series is classed as ADME, cell-based. Conditions: a549, 24 h. The method in brief: (§3)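 Cells were incubated with 5 μM conjugate for 24 h. Nuclei were counterstained with Hoechst 33342 (1 μg/mL). Cellular fluorescence and its localisation were imaged by confocal microscopy.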

The target of series [5] is T1, Cathepsin B. Kind of series: Prodrug release assessed as cathepsin B (unknown origin)-mediated cleavage of parent compound by measuring retention time of cyclic dipeptide matography-mass spectrometry. It is filed as ADME.
Series [6] addresses T1, Cathepsin B. Kind of series: Prodrug release in FR-overexpressing human SKHEP1 cells assessed as cathepsin B-mediated 7-ethyl-10-hydroxycamptothecin accumulation in nucleus at 5 uM preincubated with cathepsin B inhibitor CA-074 Me for 24 hrs followed by compound treatment for 24 hrs by Hoechst 33342 staining based confocal microscopy. The series is classed as ADME, cell-based. Conditions: sk-hep1, 24 h. The method in brief: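 SK-Hep-1 cells were pretreated with 20 μM CA-074 Me (cathepsin B inhibitor) for 24 h, then given 5 μM conjugate for 24 h. Nuclei were stained with Hoechst 33342 (1 μg/mL), and cells were imaged by confocal microscopy.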

Series [7] deals with T1, Cathepsin B. Kind of series: Prodrug release assessed as cathepsin B (unknown origin)-mediated cleavage of GFLG peptide of parent compound by measuring formation of 7-ethyl-10-hydroxycamptothecin at 37 degreeC by fluorescence spectroscopy. The series is classed as ADME. The method in brief: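 The conjugate was incubated with cathepsin B at 37 °C, alongside an enzyme-free control. Release of free SN38 was followed as the rise in fluorescence over time (λex 365 nm, λem 540 nm).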

Series [8] can be described thus: Retention time of the compound by RP-HPLC analysis/mass spectrometry. It is filed as physicochemical.
Series [9] has as its target T1, Cathepsin B. Kind of series: Prodrug release in FR-overexpressing human SKHEP1 cells assessed as cathepsin B-mediated 7-ethyl-10-hydroxycamptothecin accumulation in nucleus at 5 uM preincubated with folic acid for 1 hr followed by compound treatment for 24 hrs by Hoechst 33342 staining based confocal microscopy. The series is classed as ADME, cell-based. Conditions: sk-hep1, 24 h. The method in brief:
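SK-Hep-1 cells were pre-exposed to 3 mM free folic acid for 1 h to block the folate receptor, then given 5 μM conjugate for 24 h. Hoechst 33342 (1 μg/mL) was used as the nuclear stain, with confocal microscopy read-out.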

Series [10] has as its system A549. Kind of series: Cytotoxicity against FR-negative human A549 cells assessed as reduction in cell viability at 20 uM measured after 72 hrs by MTT assay relative to control. The series is classed as functional. Conditions: A549, 72 h. The method in brief:
as §1

In series [11] the target is T1, Cathepsin B. Kind of series: Prodrug release assessed as cathepsin B (unknown origin)-mediated cleavage of GFLG peptide of parent compound by measuring retention time of 7-ethyl-10-hydroxycamptothecin by RP-HPLC analysis/mass spectrometry. The series is classed as ADME. The method in brief:
as §2

Series [12] addresses T1, Cathepsin B. Kind of series: Prodrug release assessed as cathepsin B (unknown origin)-mediated cleavage of GFLG peptide of parent compound by measuring formation of 7-ethyl-10-hydroxycamptothecin at 37 degreeC in presence of cathepsin B inhibitor CA-074 Me by fluorescence spectroscopy. The series is classed as ADME.
Series [13] deals with SiHa. Kind of series: Cytotoxicity against FR-positive human SiHa cells assessed as reduction in cell viability measured after 72 hrs by MTT assay. The series is classed as functional, cell-based. The method in brief:
as §1

A short description of series [14]: Drug uptake in folate receptor negative human 16HBE cells assessed as accumulation of compound at 5 uM incubated for 24 hrs by Hoechst 33342 staining based confocal microscopy. Conditions: 16hbe14o-. It is filed as ADME, cell-based. The method in brief: as §3
Series [15] has as its target T1, Cathepsin B. Kind of series: Prodrug release in FR-overexpressing human SKHEP1 cells assessed as cathepsin B-mediated 7-ethyl-10-hydroxycamptothecin accumulation in nucleus at 5 uM incubated for 24 hrs by Hoechst 33342 staining based confocal microscopy. It is filed as ADME, cell-based. Conditions: sk-hep1, 24 h. The method in brief: as §3
Series [16] is described as follows: Cytotoxicity against human 16HBE cells assessed as reduction in cell viability at 20 uM measured after 72 hrs by MTT assay relative to control. It is filed as cell-based. Conditions: 16HBE (16HBE14o-) cells, read-out: INH. The method in brief:
as §1

For series [17], the system named is A549. Kind of series: Cytotoxicity against FR-negative human A549 cells assessed as reduction in cell viability measured after 72 hrs by MTT assay. Conditions: A549, 72 h. The series is classed as functional, cell-based.
Series [18] deals with 16HBE14o-. Kind of series: Cytotoxicity against human 16HBE cells assessed as reduction in cell viability measured after 72 hrs by MTT assay. It is filed as cell-based.

Experimental findings from ChEMBL document CHEMBL4622987, “Folate Receptor Targeting and Cathepsin B-Sensitive Drug Delivery System for Selective Cancer Cell Death and Imaging” (ACS Med Chem Lett, 2020) are described below.

On to `CCc1c2c(nc3ccc(OCc4ccc(NC(=O)CNC(=O)[C@H](CC(C)C)NC(=O)[C@H](Cc5ccccc5)NC(=O)CNC(=O)COCCOCCOCCOCc5cn(CCOCCOCCOCCNC(=O)CC[C@H](NC(=O)c6ccc(NCc7cnc8nc(N)[nH]c(=O)c8n7)cc6)C(=O)O)nn5)cc4)cc13)-c1cc3c(c(=O)n1C2)COC(=O)[C@]3(O)CC`, for which the IC50 in [1], in [3] and in [13] was 2000 to 3000 nM each time. The Retention_time in series [2] was 21.4 min; in series [5] it was 34 min; in series [8], 26.4 min; in series [11], 23.6 min. The Drug uptake entry in [4] and in series [14] was “Not Active” throughout. Besides, the Drug metabolism result is listed as “Metabolite_Notdetected” in [6]; “Metabolite_Detected” in series [7]; “Metabolite_Notdetected” in series [9]; “Metabolite_Notdetected” in series [12]; “Metabolite_Detected” in [15]. Further, the inhibition at 20 µM in series [10] is 51%. Moreover, the cytotoxicity at 72 h, 20 µM in series [16] was 24%.
As to `CCc1c2c(nc3ccc(O)cc13)-c1cc3c(c(=O)n1C2)COC(=O)[C@]3(O)CC` [7-ETHYL-10-HYDROXYCAMPTOTHECIN], the IC50 in [1], in series [3], in series [17], in series [18] and in series [13] was 300 to 1000 nM each time.
